Holding throughout (format): functional
The target in assay [1] is Major prion protein (Mus musculus) (UniProt P04925). As to the kind of experiment: Inhibition of PrPC polymerization by PrP-res at 100 uM. Further details: scale not given: the % may be the effect or the level left. The essentials: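 Substrate recombinant mouse PrP refolded without metal ions (50 μg), preincubated with compound (100 μM) in 500 μL H2O pH 6.5 for 30 min; seeded with aged Mn2+-refolded mouse PrP (10 μg). Turbidity read at 325 nm (5-mm cuvette) immediately and after 5 min; absorbance increase expressed as percentage of DMSO control.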

The target is the same in assay [2]. As to the kind of experiment: Inhibition of PrP-res formation in SMB (Scrapie mouse brain) cells at 10 uM. The essentials: (§1)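 Persistently scrapie-infected mouse SMB cells in 199 medium with 10% FCS, 5% newborn calf serum, 37 °C, 5% CO2; plated at 50% confluency, attached 24 h, then given fresh medium with compound diluted from 10 mM DMSO stock for 4 days. Lysates digested with proteinase K (80 μg/mL, 1 h, 37 °C); PrP-res detected by DR1 western blot, ECL, densitometry.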

For the next assay, the system named is SMB. Kind of assay: (§2) Compound was tested for the inhibition of PrP-res formation in SMB cells at 50 uM. Conditions: Mus musculus. The essentials:
as §1

Assay [3] is described as follows: Effective dose required for the inhibition of PrP-res formation in SMB cells. The note with it: Mus musculus, read-out: ED50 (the source's name). The gist of the method:
as §1

Assay [4] can be described thus: as §2. Conditions: Mus musculus. The essentials: as §1

Sequence of Major prion protein (Mus musculus) (P04925 whole entry): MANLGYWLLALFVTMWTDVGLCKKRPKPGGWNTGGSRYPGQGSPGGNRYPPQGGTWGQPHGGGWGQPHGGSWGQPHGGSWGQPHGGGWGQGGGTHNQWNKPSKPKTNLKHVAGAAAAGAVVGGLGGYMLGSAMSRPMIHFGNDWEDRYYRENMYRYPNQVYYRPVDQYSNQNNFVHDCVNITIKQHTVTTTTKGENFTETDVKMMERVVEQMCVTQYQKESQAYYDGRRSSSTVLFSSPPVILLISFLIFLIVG

For `COc1cc(NC(=O)c2ccc(-c3ccc(C(=O)Nc4ccc(C(=O)O)c(OC)c4)cc3)cc2)ccc1C(=O)O`, in assay [1], the Control came out at 472%. The inhibition – broadly, the change of the read-out against control, counted positive when it falls – in assay [2] was “Negative”.
For `O=C(O)c1ccc(C/N=C/c2ccc(/C=N/Cc3ccc(C(=O)O)cc3)cc2)cc1` the same measures were 117% and “Negative”.
On the same counts, the results for `N#Cc1ccc(NC(=O)c2ccc(C(=O)Nc3ccc(C#N)cc3)cc2)cc1` are 68% and “Negative”.
For `CCOC(=O)c1ccc(/N=C/c2ccc(/C=N/c3ccc(C(=O)OCC)c(O)c3)cc2)cc1O` the same measures were 92% and “Negative”.
`CCOC(=O)c1cc(/N=C/c2ccc(/C=N/c3ccc(O)c(C(=O)OCC)c3)cc2)ccc1O` had a Control in assay [1] of 60%. Further, in assay [2], the inhibition result is “Negative”.
Compound `O=C(Oc1ccccc1)c1ccc(/N=C/c2ccc(/C=N/c3ccc(C(=O)Oc4ccccc4)c(O)c3)cc2)cc1O` displayed a Control in assay [1] of 113%. Also, the inhibition result (in assay [2]; in the assay on SMB) was “Negative” in each case.
`O=C(O)c1cc(NS(=O)(=O)c2ccc(-c3ccc(S(=O)(=O)Nc4cc(C(=O)O)cc(C(=O)O)c4)cc3)cc2)cc(C(=O)O)c1`: the Control in assay [1] is 2%. Moreover, the inhibition entry (in assay [2]; in the assay on SMB) was “Negative” in each case.
Regarding `O=C(O)c1cc(/N=C/c2ccc(/C=N/c3ccc(O)c(C(=O)O)c3)cc2)ccc1O`, the Control in assay [1] is 53%. The inhibition result in assay [2] is “Negative”.
For `O=C(Nc1ccc([N+](=O)[O-])cc1O)c1ccc(-c2ccc(C(=O)Nc3ccc([N+](=O)[O-])cc3O)cc2)cc1` the same measures were 160% and “Negative”.
For `Oc1ccccc1/N=C/c1ccc(/C=N/c2ccccc2O)cc1` the same measures were 85% and “Negative”.
As to `COC(=O)c1ccc(OC)c(/N=C/c2ccc(/C=N/c3cc(C(=O)OC)ccc3OC)cc2)c1`, in assay [1], the Control stood at 47%. The inhibition result (in assay [2]; with SMB) was “Negative” each time.
`COC(=O)c1ccc(OC)c(NC(=O)c2ccc(C(=O)Nc3cc(C(=O)OC)ccc3OC)cc2)c1` came in with a Control in assay [1] of 70%. Further, the inhibition entry in assay [2] is “Negative”.
Compound `COC(=O)c1ccc(/N=C/c2ccc(/C=N/c3ccc(C(=O)OC)cc3O)cc2)c(O)c1` had a Control in assay [1] of 140%. Moreover, the inhibition entry (in assay [2]; with SMB) was “Negative” in each case.
In assay [1], `COc1ccc(C(=O)O)cc1/N=C/c1ccc(/C=N/c2cc(C(=O)O)ccc2OC)cc1` came in with a Control of 11%. In assay [2], the inhibition entry was “Negative”.
For the compound `COC(=O)c1cc(/N=C/c2ccc(/C=N/c3ccc(O)c(C(=O)OC)c3)cc2)ccc1O`, the inhibition result in assay [2] is “Negative”.
As to `O=C(Nc1ccccc1O)c1ccc(-c2ccc(C(=O)Nc3ccccc3O)cc2)cc1`, the Control in assay [1] is 430%. In addition, the inhibition entry in assay [2] is “Negative”.
On the same counts, the results for `Oc1ccccc1/N=C/c1ccc(-c2ccc(/C=N/c3ccccc3O)cc2)cc1` are 281% and “Negative”.
For `COC(=O)c1ccc(NC(=O)c2ccc(C(=O)Nc3ccc(C(=O)OC)cc3)cc2)cc1` the same measures were 100% and “Negative”.
On the same counts, the results for `O=C(Nc1ccccc1)c1ccc(-c2ccc(C(=O)Nc3ccccc3)cc2)cc1` are 171% and “Negative”.
On to `COC(=O)c1cc(NC(=O)c2ccc(C(=O)Nc3cc(C(=O)OC)cc(C(=O)OC)c3)cc2)cc(C(=O)OC)c1`, for which the Control in assay [1] stood at 147%. In addition, the inhibition entry in assay [2] was “Positive”. Moreover, the EC50 in assay [3] stood at 250 nM.
For `N#Cc1ccc(/N=C/c2ccc(/C=N/c3ccc(C#N)cc3)cc2)cc1` the same measures were 81%, “Positive” and 500 nM.
The compound `O=C(Oc1ccccc1)c1ccc(NS(=O)(=O)c2ccc(-c3ccc(S(=O)(=O)Nc4ccc(C(=O)Oc5ccccc5)c(O)c4)cc3)cc2)cc1O` gave a Control in assay [1] of 90%. For the same compound, the inhibition result (in assay [2]; with SMB) was “Negative” in each case.
On to `N#Cc1ccc(/N=C/c2ccc(/C=N/c3ccc(C#N)c4ccccc34)cc2)c2ccccc12`, for which the Control in assay [1] came out at 148%. Besides, the inhibition entry in assay [2] is “Negative”.
Turning to `COC(=O)c1cc(NC(=O)c2ccc(-c3ccc(C(=O)Nc4ccc(O)c(C(=O)OC)c4)cc3)cc2)ccc1O`, in assay [1], the Control was 249%. Moreover, in assay [2], the inhibition entry is “Positive”. Besides, the EC50 in assay [3] came to 5000 nM.
With `C(=N\c1ccccc1)/c1ccc(/C=N/c2ccccc2)cc1`, in assay [2], the inhibition result is “Negative”.
Regarding `COC(=O)c1ccc(NC(=O)c2ccc(-c3ccc(C(=O)Nc4ccc(C(=O)OC)c(O)c4)cc3)cc2)cc1O`, in assay [1], the Control result is recorded as “NR”. Moreover, the inhibition result in assay [2] is “Negative”.
On the same counts, the results for `O=[N+]([O-])c1ccc(/N=C/c2ccc(/C=N/c3ccc([N+](=O)[O-])cc3O)cc2)c(O)c1` are 109% and “Negative”.
In assay [1], `O=C(O)c1ccc(/N=C/c2ccc(/C=N/c3ccc(C(=O)O)cc3)cc2)cc1` registered a Control of 12%. Further, in assay [2], the inhibition result is “Negative”.
In assay [1], `COC(=O)c1ccc(NCc2ccc(CNc3ccc(C(=O)OC)cc3O)cc2)c(O)c1` gave a Control of 166%. The inhibition result in assay [2] is “Positive”. Besides, the EC50 in assay [3] amounted to 75 nM.
Turning to `N#Cc1ccc(NC(=O)c2ccc(-c3ccc(C(=O)Nc4ccc(C#N)cc4)cc3)cc2)cc1`, the Control in assay [1] stood at 196%. Moreover, the inhibition entry in assay [2] was “Negative”.
As to `COC(=O)c1ccc(NC(=O)c2ccc(C(=O)Nc3ccc(C(=O)OC)cc3O)cc2)c(O)c1`, in assay [1], the Control came to 62%. Further, the inhibition result in assay [2] is “Positive”. In addition, in assay [3], the EC50 turned out to be 5000 nM.
For `O=C(Nc1ccccc1)c1ccc(C(=O)Nc2ccccc2)cc1`, the Control in assay [1] was determined as 54%. In addition, the inhibition result in assay [2] was “Negative”.
For `O=C(Nc1ccc([N+](=O)[O-])cc1O)c1ccc(C(=O)Nc2ccc([N+](=O)[O-])cc2O)cc1` the same measures were 15% and “Negative”.
`O=C(O)c1ccc(/N=C/c2ccc(/C=N/c3ccc(C(=O)O)cc3O)cc2)c(O)c1`: in assay [1], the Control amounted to 35%. Also, the inhibition entry (in assay [2]; with SMB) was “Negative” throughout.
In assay [1], `COC(=O)c1ccc(NS(=O)(=O)c2ccc(-c3ccc(S(=O)(=O)Nc4ccc(C(=O)OC)cc4O)cc3)cc2)c(O)c1` yielded a Control of 30%. Moreover, the inhibition entry in assay [2] is “Negative”. In assay [4], this compound displayed an inhibition at 50 µM of 77%.
For `O=C(O)c1cc(/C=C/c2ccc(/C=C/c3ccc(O)c(C(=O)O)c3)cc2)ccc1O` the same measures were 72%, “Negative” and 3%.
In assay [1], `C(=N\c1ccccc1)/c1ccc(-c2ccc(/C=N/c3ccccc3)cc2)cc1` displayed a Control of 315%. In addition, in assay [2], the inhibition result is “Negative”.
As for `Oc1ccc(/N=C/c2ccc(-c3ccc(/C=N/c4ccc(O)cc4)cc3)cc2)cc1`, the Control in assay [1] was found to be 104%. Also, the inhibition result in assay [2] is “Positive”. For the same compound, the EC50 in assay [3] is 250 nM.
Compound `O=C(O)c1ccc(/N=C/c2ccc(-c3ccc(/C=N/c4ccc(C(=O)O)cc4O)cc3)cc2)c(O)c1` yielded a Control in assay [1] of 62%. Besides, in assay [2], the inhibition result is “Positive”.
As to `COC(=O)c1ccc(OC)c(NCc2ccc(CNc3cc(C(=O)OC)ccc3OC)cc2)c1`, in assay [1], the Control stood at 20%. The inhibition result in assay [2] was “Positive”. In addition, the EC50 in assay [3] was determined as 250 nM.
For `COC(=O)c1ccc(OC)c(/N=C/c2ccc(-c3ccc(/C=N/c4cc(C(=O)OC)ccc4OC)cc3)cc2)c1`, in assay [2], the inhibition result is “Negative”.
In turn, `O=C(O)c1cc(NC(=O)c2ccc(C(=O)Nc3cc(C(=O)O)cc(C(=O)O)c3)cc2)cc(C(=O)O)c1` registered a Control in assay [1] of 1%. Moreover, the inhibition result in assay [2] is “Negative”.
On to `COC(=O)c1ccc(/N=C/c2ccc(/C=N/c3ccc(C(=O)OC)c(O)c3)cc2)cc1O`, for which the Control in assay [1] came out at 113%. Moreover, in assay [2], the inhibition result was “Negative”.
The compound `Cc1ccc(/N=C/c2ccc(/C=N/c3ccc(C)cc3O)cc2)c(O)c1` registered a Control in assay [1] of 230%. Moreover, the inhibition result in assay [2] is “Negative”.
On the same counts, the results for `Oc1ccc(/N=C/c2ccc(/C=N/c3ccc(O)cc3)cc2)cc1` are 240% and “Negative”.
For `COC(=O)c1ccc(NC(=O)c2ccc(-c3ccc(C(=O)Nc4ccc(C(=O)OC)c(OC)c4)cc3)cc2)cc1OC`, the Control in assay [1] stood at 70%. Further, the inhibition result in assay [2] was “Positive”. Besides, in assay [3], the EC50 was 250 nM.
Take `COC(=O)c1ccc(OC)c(NS(=O)(=O)c2ccc(-c3ccc(S(=O)(=O)Nc4cc(C(=O)OC)ccc4OC)cc3)cc2)c1`: the Control in assay [1] is 77%. Further, the inhibition entry (in assay [2]; in the assay with SMB) was “Negative” each time.
`O=C(O)c1ccc(NCc2ccc(CNc3ccc(C(=O)O)cc3O)cc2)c(O)c1` registered a Control in assay [1] of 79%. In addition, in assay [2], the inhibition entry is “Negative”.
In assay [1], `O=C(O)c1ccc(NS(=O)(=O)c2ccc(-c3ccc(S(=O)(=O)Nc4ccc(C(=O)O)cc4O)cc3)cc2)c(O)c1` returned a Control of 12%. Moreover, the inhibition result (in assay [2]; in the assay with SMB) was “Negative” each time.
In turn, `Oc1ccccc1NCc1ccc(CNc2ccccc2O)cc1` yielded a Control in assay [1] of 240%. Besides, in assay [2], the inhibition entry is “Positive”. Besides, the EC50 in assay [3] was determined as 2500 nM.
